Measured values pooled from the literature.
Lines come from different studies, so protocols differ.
Target: Myosin light chain kinase family member 4 (MYLK4, Homo sapiens, UniProt Q86YV6)
One construct used (Q86YV6 1-388): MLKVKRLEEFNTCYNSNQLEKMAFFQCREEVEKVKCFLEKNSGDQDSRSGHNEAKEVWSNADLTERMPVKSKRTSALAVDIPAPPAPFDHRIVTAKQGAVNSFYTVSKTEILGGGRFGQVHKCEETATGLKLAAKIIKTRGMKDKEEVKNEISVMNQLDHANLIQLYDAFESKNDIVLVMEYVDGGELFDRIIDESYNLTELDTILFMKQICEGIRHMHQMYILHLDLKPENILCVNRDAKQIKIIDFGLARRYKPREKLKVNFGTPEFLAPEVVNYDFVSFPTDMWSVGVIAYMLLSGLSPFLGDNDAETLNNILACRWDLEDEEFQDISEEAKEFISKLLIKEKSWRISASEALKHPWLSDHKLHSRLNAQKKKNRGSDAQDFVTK

Structure (SMILES) | observed | technique | concentration | remaining binding [%]
c1cnn2ncc(-c3ccnc(N4CCC45COC5)n3)c2c1 | binding | – | 1 µM | 78
O=S(=O)(NC1CCC(c2cc(F)ccc2F)(S(=O)(=O)c2ccc(Cl)cc2)CC1)C(F)(F)F (stereo not shown) | cell-free assay | competition with immobilised ligand | 1 µM | 100
CNC(=O)[C@@H]1CC[C@@H](n2c(-c3ccc4cnccc4c3)nc3ccc(C(=O)NCc4cccc(C(N)=O)c4)cc32)C1 | binding | competition with immobilised ligand | 1 µM | 100
N[C@H]1CCN(c2nccc(-c3cnn4ncccc34)n2)C1 | binding | – | 1 µM | 100
Cc1cnc(Nc2ccc(C(=O)N3CCC(N4CCCC4)CC3)cc2)nc1-c1cc2ccccc2s1 | binding | competition with immobilised ligand | 1 µM | 0
COc1ccnn2ncc(-c3ccnc(N(C)C)n3)c12 | binding | – | 1 µM | 100
O=C(c1ccc(Nc2ncc(Cl)c(-c3cc4ccccc4s3)n2)cc1)N1CCC(N2CCCC2)CC1 | binding | competition with immobilised ligand | 1 µM | 0.1
CCC(=O)N[C@@H]1CC[C@H](C(=O)N(C)c2ccc(-c3nc4ccccc4o3)cc2)C1 | cell-free assay | competition with immobilised ligand | 1 µM | 100
O=C(NCCCN1CCOCC1)c1ccc(Nc2nccc(-c3cc4ccccc4s3)n2)cc1 | binding | competition with immobilised ligand | 1 µM | 0.1
CCN1CCN(Cc2ccc(C(=O)Nc3ccc(C)c(Oc4ccc5c(c4)CC(=O)N5)c3)cc2C(F)(F)F)CC1 | binding | competition with immobilised ligand | 1 µM | 84
COc1cnc(Nc2cccc(S(N)(=O)=O)c2)nc1N1CCN(c2ccccc2)CC1 | binding | competition with immobilised ligand | 1 µM | 100
COc1ncc2cc3ccccc3nc2c1C#N | cell-free assay | competition with immobilised ligand | 5 µM | 93
Cc1nc(Cc2cccc(C(F)(F)F)c2)sc1-c1ccc(C(N)=O)nc1 | cell-free assay | competition with immobilised ligand | 1 µM | 91
Nc1ncc2c(n1)-c1c([nH]c3ccc(C#CC4CC4)cc13)CCCC2 | binding | competition with immobilised ligand | 1 µM | 83
C[C@@H]1CCN(c2nccc(-c3cnn4ncccc34)n2)C1 | binding | – | 1 µM | 100
Nc1cnc(N2CCc3cc(S(=O)(=O)Nc4c(F)cc(Cl)cc4F)cc(N4CCCC4=O)c32)nc1 | cell-free assay | competition with immobilised ligand | 1 µM | 100
CN(C)c1ncc(F)c(-c2cnn3ncccc23)n1 | binding | – | 1 µM | 100
COc1cccc(CNC(=O)c2nc3scc(COCc4ccc(C(=O)O)cc4)c3c(=O)[nH]2)c1 | cell-free assay | competition with immobilised ligand | 1 µM | 100
O=C(NCC1CCOCC1)c1n[nH]cc1NC(=O)c1c(F)cccc1F | binding | competition with immobilised ligand | 1 µM | 100
